Source: PubChem BioAssay (Johns Hopkins Ion Channel Center)
KCNQ1 block: inhibitors of human KCNQ1 channel, primary screen, cell-based, thallium flux, high-throughput; AID 2642, 2010; B-score at 10 µM; actives 1.3% (n = 310,000); CHO-K1 KCNQ1, FluxOR thallium flux fluorescence; hits give high values;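 active = compounds whose thallium flux B-score, printed positive for inhibition, exceeds three library SD while starting fluorescence stays within three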;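 also: channel opened by potassium depolarization with thallium stimulus after 20 min compound exposure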
KCNK9 inh: KCNK9 potassium channel inhibitors, primary screen, HEK293 cells, thallium flux; Potassium channel subfamily K member 9 (Homo sapiens), Q9NPC2; B-score at 10 µM; actives 1.2% (n = 310,000); FluxOR thallium flux fluorescence; hits give low values;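 active = ratio B-score over 3 SD below the library mean, with starting fluorescence within 5 SD of its mean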;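 also: negative B-score means less thallium flux so channel inhibition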
KCNK3 inh: human KCNK3 channel inhibitors, primary screen, CHO cells, FluxOR thallium flux, B-score; Potassium channel subfamily K member 3 (Homo sapiens), O14649; FluxOR fluorescence; hits give low values; B-score at 10 µM; actives 0.84% (n = 340,000); AID 602410, 2012;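 active = B-score under library mean minus 4 SD, starting fluorescence ratio at most library mean plus 5 SD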;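 also: more negative B-score means stronger inhibition of thallium flux through KCNK3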
Kir21 block: inhibitors of mouse Kir2.1 inward-rectifier potassium channel | Inward rectifier potassium channel 2 (Mus musculus), P35561 | HEK293-Kir2.1, FluxOR thallium flux fluorescence; hits give low values | B-score at 10 µM | actives 0.85% (n = 310,000) | AID 1672, 2009;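 active = fluorescence ratio B-score at or below minus 3 SD of library scores, with starting-brightness B-score within 2 SD, cut at about -4.2 in these data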;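 also: channel flux triggered by added potassium and thallium sulfate stimulus; B-score of peak minus minimum fluorescence over baseline after thallium stimulus; more negative B-score means stronger Kir2.1 block with less thallium influx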
Target sequence (P35561 whole entry, looked up): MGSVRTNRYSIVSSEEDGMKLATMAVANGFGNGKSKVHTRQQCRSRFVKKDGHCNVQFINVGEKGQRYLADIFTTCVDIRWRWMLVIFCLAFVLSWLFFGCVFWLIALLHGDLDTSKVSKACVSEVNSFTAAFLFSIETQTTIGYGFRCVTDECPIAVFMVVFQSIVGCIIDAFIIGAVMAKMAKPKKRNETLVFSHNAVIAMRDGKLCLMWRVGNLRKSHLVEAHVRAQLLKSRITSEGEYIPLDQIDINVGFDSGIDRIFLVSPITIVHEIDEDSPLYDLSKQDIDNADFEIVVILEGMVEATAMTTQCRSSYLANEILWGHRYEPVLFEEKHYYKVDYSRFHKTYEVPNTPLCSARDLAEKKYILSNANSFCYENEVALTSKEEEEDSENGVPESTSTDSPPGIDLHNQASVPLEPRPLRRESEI
KCNQ1 act: potentiators or activators of KCNQ1 channel, primary screen, cell-based, thallium flux, high-throughput | B-score at 10 µM | CHO-K1 KCNQ1, thallium flux FluxOR fluorescence; hits give high values | actives 0.35% (n = 310,000) | Potassium voltage-gated channel subfamily KQT member 1 (Homo sapiens), P51787;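 active = fluorescence ratio B-score, a plate-corrected score, at least three library SD, with initial intensity B-score within 5 SD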
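Assay system: CHO-K1 cells stably expressing KCNQ1. Medium: assay buffer for compound exposure, DMSO matched across wells. Timing: 37 °C overnight plating, 90-min dark dye load, 20-min compound pretreatment. Signal: kinetic FluxOR fluorescence, 10 s baseline plus 110 s post-stimulus.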
hERG protect: hERG rescue from dofetilide block, primary screen, cell-based, CHO-hERG, FluxOR thallium flux, dofetilide IC70 | Voltage-gated inwardly rectifying potassium channel KCNH2 (Homo sapiens), Q12809 | dofetilide IC70 present | activation (rescue from dofetilide block), less the hit threshold, % at 10 µM | actives 0.51% (n = 310,000) | AID 1511, 2009;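 active = activation above the mean of controls blocked by dofetilide plus 5 SD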;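 also: thallium influx through hERG after potassium depolarization seen as dye fluorescence rise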
Large screens that a line does not name were inactive. A selection: hits, their analogues and other compounds. The true share with any hit is near 3.8%.

Cc1ccc(S(=O)(=O)c2c(N)n(NC(=O)c3ccco3)c3nc4ccccc4nc23)cc1	none
Cc1ccc(C(C)C)c(OCCCNCc2cccnc2)c1	Kir21 block -5.7
COc1ccc(C(CC(=O)O)NC(=O)C(c2ccccc2)c2ccccc2)cc1 (stereo not drawn)	hERG protect 11
Cc1cc(C)c(NC(=O)CCCN2CCN(C)CC2)c(C)c1	none
CCN(Cc1ccccc1)S(=O)(=O)c1ccc(C(=O)N(CCCN(C)C)c2nc3cc4c(cc3s2)OCO4)cc1	KCNQ1 block 6
CCN(c1ccccc1)S(=O)(=O)c1ccc(Cl)nc1	Kir21 block -4.3
CCOc1ccc(C(=O)NCC(C)NC(=O)c2ccc(OCC)cc2)cc1 (stereo not drawn)	KCNQ1 block 14
O=C(CNC(=O)c1ccc(Cl)cc1Cl)NCC1CCCO1 (stereo not drawn)	none
O=C(c1ccccc1)c1ccc(OCC(O)CNCc2ccc(Cl)cc2)cc1 (stereo not drawn)	Kir21 block -4.7
COc1cccc(-c2nnc(Nc3nc4c(F)cccc4s3)o2)c1	KCNQ1 act 35, hERG protect 40
Cc1cc(C)n(CCc2nc(-c3ccc(F)cc3)cs2)n1	none
CC(C)N=C1CC(C)(C)CC(=O)/C1=C(/O)CCCN1C(=O)c2ccccc2C1=O	none
O=C(NCC1CCCO1)c1ccc(Br)o1 (stereo not drawn)	none
O=C(Nc1cccc(-c2nc3ccccc3s2)c1)c1cc(-n2cnnc2)ccc1Cl	KCNQ1 block 6
CCCCOc1ccc(C(=O)Nc2ccc(S(=O)(=O)Nc3cc(C)on3)cc2)cc1OC	hERG protect 4.9
Cc1ccc(-c2[nH]nc3c2C(c2cccnc2)C(C#N)=C(N)O3)cc1 (stereo not drawn)	hERG protect 5.0
CC(=O)N1c2ccccc2Sc2ccccc21	none
O=C(COc1cccc(C(F)(F)F)c1)N1CCN(c2ccc(O)cc2)CC1	none
Oc1ccc(C[C@H]2CNCCN2CCC23CC4CC(CC(C4)C2)C3)cc1	KCNQ1 block 6
CCc1nnc(SCC(=O)Nc2ccccc2)nc1CC	hERG protect 4.9
O=C1CC(=O)Nc2cc(S(=O)(=O)Nc3ccc(Cl)c(C(F)(F)F)c3)ccc2N1	none
CCCCCCOC(=O)C[N+](C)(C)CCOC1CC2CCC1(C)C2(C)C (stereo not drawn)	KCNQ1 block 9, Kir21 block -7.7
COc1ccc(OC)c(CNC(=O)C(C)n2nc(C)c3c(C)n(-c4ccccc4)nc3c2=O)c1 (stereo not drawn)	none
O=C(NCCc1cccc(Cl)c1)c1ccc(OC2CCN(Cc3ccccn3)CC2)cc1	Kir21 block -5.4
FC(F)(F)C(Oc1nc(Nc2ccc(Cl)cc2)nc(N2CCOCC2)n1)C(F)(F)F	none
Cc1cc(NC(=O)CCC(=O)N(CC(=O)NCC2CCCO2)c2ccc(Cl)c(Cl)c2)no1 (stereo not drawn)	none
N=c1n(Cc2ccccc2)c2ccccc2n1CC(O)COc1ccc(Cl)cc1Cl (stereo not drawn)	none
CC1Oc2ccccc2C=C1/C=N/NC(=O)c1ccncc1 (stereo not drawn)	none
COc1ccc(/C=C/C(=O)c2ccc(NC(=O)c3cccs3)cc2)cc1OC	hERG protect 8.9
Cc1ccc2c(c1)sc1nc(=O)ccn12	hERG protect 6.7
OC(CNCc1ccc(F)cc1)(c1ccccc1)c1ccc(F)cc1 (stereo not drawn)	Kir21 block -6.5
Cc1ccc(S(=O)(=O)c2n[nH]n3c2nc(=O)c2ccccc23)cc1	hERG protect 8.6
C/C(=N/Nc1nc(-c2ccccc2F)nc2ccccc12)c1ccccc1O	KCNQ1 block 7, KCNK9 inh -7.3
COc1ccc(-c2nn(-c3ccccc3)cc2/C=C/C(=O)NCCCn2ccnc2)cc1OC	KCNQ1 block 7
COc1ccc(-c2cc(C(=O)NCC3CCCO3)c3ccccc3n2)c(OC)c1 (stereo not drawn)	none
O=C(NC(=S)Nc1ccccc1Cl)c1csnn1	hERG protect 60
Cc1ccc(NC(=O)CSc2nn(-c3ccc(Cl)cc3)c(=S)s2)cc1S(=O)(=O)N(C)C	KCNQ1 block 6
OC(CNCc1ccccc1)COc1ccccc1 (stereo not drawn)	none
C=CCn1c(SCc2csc(-c3ccc(C)cc3)n2)nnc1-c1ccccc1OC	KCNQ1 block 6, Kir21 block -7.7
Cc1ncc(CO)c(/C=N/NC(=O)c2ccc(O)cc2)c1O	none
COc1cc2c(cc1OC)CN(C(=O)c1nn(Cc3ccccc3)c(=O)c3ccccc13)CC2	KCNK3 inh -9.3 (no result: KCNQ1 block, KCNK9 inh, Kir21 block, KCNQ1 act, hERG protect)
Cn1c(NNC(=O)C(c2ccccc2)c2ccccc2)cc(=O)n(C)c1=O	hERG protect 4.9
CCOC(=O)Cn1c(-c2cccnc2Cl)nc2cc(Cl)c(Cl)cc21	none
CCN1C(=O)/C(=C2\SC(=S)N(NC(=O)c3ccccc3O)C2=O)c2ccccc21	KCNQ1 block 10
C/C(=N\NC(=O)c1cc(C)oc1C)c1ccc(C)c([N+](=O)[O-])c1	none (no result: KCNQ1 block, KCNK9 inh, Kir21 block, KCNQ1 act, hERG protect)
CCN1C(=NCc2cccc(Cl)c2)N[C@@H](c2cccc(F)c2)C(C(=O)OC)=C1C	Kir21 block -4.49
Cc1cccc(NC(=O)CCNC(=O)c2ccco2)c1C	none
CC(C)N1CCc2c(sc(NC(=O)c3ccc(C(=O)c4ccccc4)cc3)c2C(N)=O)C1	none
CCC(=O)NC1=C(Cl)C(=O)C(NC(=O)CC)=C(Cl)C1=O	KCNK3 inh -11 (no result: KCNQ1 block, KCNK9 inh, Kir21 block, KCNQ1 act, hERG protect)
CCOC(=O)c1c(NC(=O)C(=O)N/N=C/c2ccc(OCC)cc2)sc2c1CCCCC2	none
O=C1/C(=C/c2cccc(O)c2)SC(=S)N1CC1CCCO1 (stereo not drawn)	none
CN(C)S(=O)(=O)c1cc(NC(=O)CSc2nn(-c3ccc(Cl)cc3)c(=S)s2)ccc1Cl	none
CNCC[C@H](Oc1cccc2ccccc12)c1cccs1	Kir21 block -9.1
Cc1ccc2cc(C)c(SCC(=O)NCC3CCCO3)nc2c1 (stereo not drawn)	Kir21 block -4.3
CCOC(=O)C1CCCN(C2=NC(=O)/C(=C/c3ccc(OC)c(OC)c3)S2)C1 (stereo not drawn)	none
Cc1nn(CC(=O)Nc2sc3c(c2C#N)CCC(C(C)(C)C)C3)c(C)c1[N+](=O)[O-] (stereo not drawn)	KCNQ1 block 8
COC(=O)C(NC(=O)c1ccc(F)cc1)(Nc1ncc(S(=O)(=O)c2ccc([N+](=O)[O-])cc2)s1)C(F)(F)F (stereo not drawn)	KCNQ1 block 7
Nc1c(C(=O)NCc2ccccc2)nnn1Cc1ccccc1	none
COc1ccc(N(C(=O)Cc2cccs2)C2C=CS(=O)(=O)C2)cc1 (stereo not drawn)	none
CCOC(=O)c1cc2c(=O)n3ccccc3nc2n(Cc2ccco2)c1=NC(=O)c1cccnc1	KCNQ1 block 7
Cc1nc2c(C(=O)NCCC(C)C)c[nH]n2c(=O)c1Cc1ccccc1F	KCNQ1 block 6
O=C(O)c1cc(-c2ccc3ccccc3c2)nc2ccc(F)cc12	none
CS(=O)(=O)N(Cc1ccc(Cl)cc1)c1ccc(C(=O)N/N=C/c2cc3ccccc3nc2Cl)cc1	KCNK9 inh -7.3
O=S(=O)(c1ccc(Cl)cc1)N1CCCC1c1nc(-c2ccc(Cl)cc2)no1 (stereo not drawn)	none
N#CCCN(C(=O)COC(=O)C1CCN(S(=O)(=O)c2ccccc2C(F)(F)F)CC1)c1ccccc1	none (no result: KCNQ1 block, KCNK9 inh, Kir21 block, KCNQ1 act, hERG protect)
